Calls of active or inactive are those of the source. No cut-off for these calls is given here.
What was measured:
[1] = molecular target: T1, Nuclear receptor subfamily 1 group I member 2 (Homo sapiens, UniProt O75469); assay: Transactivation of human PXR expressed in HepG2 cells after 18 hrs by luciferase reporter gene assay; format: cell-based
T1 sequence (O75469 whole entry): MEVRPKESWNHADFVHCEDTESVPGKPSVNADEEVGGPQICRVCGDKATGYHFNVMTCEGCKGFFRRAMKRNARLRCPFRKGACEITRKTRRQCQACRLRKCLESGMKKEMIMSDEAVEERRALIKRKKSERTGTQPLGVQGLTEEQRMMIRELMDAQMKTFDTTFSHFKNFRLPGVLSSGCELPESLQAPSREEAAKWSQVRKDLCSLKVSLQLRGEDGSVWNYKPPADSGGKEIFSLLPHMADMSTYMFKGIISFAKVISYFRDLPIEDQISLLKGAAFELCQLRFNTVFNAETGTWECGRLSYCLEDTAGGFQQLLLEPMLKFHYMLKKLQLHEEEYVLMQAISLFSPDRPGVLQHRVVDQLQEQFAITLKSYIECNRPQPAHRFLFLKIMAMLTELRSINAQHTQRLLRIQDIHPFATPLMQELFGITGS
Method in brief: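 HepG2 cells were transiently transfected with pSG5-PXR, pSG5-RXR, pCMV-βgal and a CYP3A4-promoter luciferase reporter. 48 h after transfection, cells were stimulated for 18 h at 0.1, 1 and 10 μM. Luciferase was normalised to β-galactosidase; n = 4. Relative EC50 from n = 3.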

Mus musculus [2] = assay: Antiinflammatory activity against trinitrobenzenesulfonic acid-induced colitis in human PXR expressing transgenic C57/BL6 mouse assessed as decrease in microscopic colon damage at 10 mg/kg, ip qd administered 3 days before TNBS challenge measured after 7 days; format: functional, organism-based; set-up: dose 10 mg/kg; details: C57Bl/6
Method in brief: (§1)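 Male hPXR mice (human PXR on mouse PXR-null background). Fasted 16 h and lightly anaesthetised with ketamine/xylazine, then given TNBS 0.5 mg/mouse in 50% ethanol intrarectally in 150 μL. Drug was dissolved in DMSO, diluted in 1% methylcellulose and given i.p. once daily for 3 days before TNBS. Vehicle controls received methylcellulose. Mice were sacrificed 4 days after TNBS; n = 6–7 per group.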

Mus musculus [3] = assay: Antiinflammatory activity against trinitrobenzenesulfonic acid-induced colitis in human PXR expressing transgenic C57/BL6 mouse assessed as decrease in cellular infiltrate in colon at 10 mg/kg, ip qd administered 3 days before TNBS challenge measured after 7 days; format: functional, organism-based; set-up: dose 10 mg/kg; details: C57Bl/6; method in brief: as §1
Mus musculus [4] = assay: Antiinflammatory activity against trinitrobenzenesulfonic acid-induced colitis in human PXR expressing transgenic C57/BL6 mouse assessed as decrease in INF-gamma protein level in colon at 10 mg/kg, ip qd after 5 days; format: functional, organism-based; set-up: dose 10 mg/kg; details: C57Bl/6
Mus musculus [5] = assay: (§2) Antiinflammatory activity against trinitrobenzenesulfonic acid-induced colitis in human PXR expressing transgenic C57/BL6 mouse assessed as decrease in appearance of epithelial erosions in colon at 10 mg/kg, ip qd administered 3 days before TNBS challenge measured after 7 days by haematoxylin/eosin staining; format: functional, organism-based; set-up: dose 10 mg/kg; details: C57Bl/6; method in brief: as §1
Mus musculus [6] = assay: Antiinflammatory activity against trinitrobenzenesulfonic acid-induced colitis in human PXR expressing transgenic C57/BL6 mouse assessed as decrease in thickness of colon at 10 mg/kg, ip administered on day 1 after TNBS challenge measured after 5 days; format: functional, organism-based; set-up: dose 10 mg/kg; details: C57Bl/6
Method in brief: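 Therapeutic protocol in male hPXR mice. Colitis was induced with intrarectal TNBS 0.5 mg/mouse in 50% ethanol after a 16 h fast and light ketamine/xylazine anaesthesia. Drug at 10 mg/kg was given once daily from day 1 after TNBS. Mice were sacrificed 5 days after TNBS; n = 4–6 per group.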

Mus musculus [7] = assay: Antiinflammatory activity against trinitrobenzenesulfonic acid-induced colitis in human PXR expressing transgenic C57/BL6 mouse assessed as decrease in vascular density in colon at 10 mg/kg, ip administered on day 1 after TNBS challenge measured after 5 days by microscopically; details: C57Bl/6
Mus musculus [8] = assay: Antiinflammatory activity against trinitrobenzenesulfonic acid-induced colitis in human PXR expressing transgenic C57/BL6 mouse assessed as increase in IL-10 protein level in colon at 10 mg/kg, ip qd after 5 days by ELISA; format: functional, organism-based; set-up: dose 10 mg/kg; details: C57Bl/6; method in brief: as §1
Mus musculus [9] = assay: Antiinflammatory activity against trinitrobenzenesulfonic acid-induced colitis in human PXR expressing transgenic C57/BL6 mouse assessed as decrease in edema of colon at 10 mg/kg, ip qd administered 3 days before TNBS challenge measured after 7 days; format: functional, organism-based; set-up: dose 10 mg/kg; details: C57Bl/6; method in brief: as §1
Mus musculus [10] = assay: as §2, with “submucosal edema” for “epithelial erosions”; format: functional, organism-based; set-up: dose 10 mg/kg; details: C57Bl/6; method in brief: as §1
Mus musculus [11] = assay: Antiinflammatory activity against trinitrobenzenesulfonic acid-induced colitis in human PXR expressing transgenic C57/BL6 mouse assessed as decrease in IL-12p70 protein level in colon at 10 mg/kg, ip qd after 5 days; format: functional, organism-based; set-up: dose 10 mg/kg; details: C57Bl/6

C[C@H](CCCOS(=O)(=O)O)[C@H]1CC[C@H]2[C@@H]3CC[C@H]4C[C@H](OS(=O)(=O)O)[C@@H](OS(=O)(=O)O)C[C@]4(C)[C@H]3CC[C@]12C [SOLOMONSTEROL A]
EC50 [1]: 5.2 µM
Activity (Mus musculus [2]): Active
Activity (Mus musculus [3]): Active
Activity (Mus musculus [4]): Active
Activity (Mus musculus [5]): Active
Activity (Mus musculus [6]): Active
Activity (Mus musculus [7]): Active
Activity (Mus musculus [8]): Active
Activity (Mus musculus [9]): Active
Activity (Mus musculus [10]): Active
Activity (Mus musculus [11]): Active

— ChEMBL document CHEMBL1799920, “Total synthesis and pharmacological characterization of solomonsterol A, a potent marine pregnane-X-receptor agonist endowed with anti-inflammatory activity” (J Med Chem, 2011)
